GPR7 antag – antagonists of human GPR7 (neuropeptides B/W receptor 1). 1.1% of 290,000 active. AID 1861. inhibition, % at 4.4 µM. P48145. GPR7-expressing cells, fluorescence antagonist assay; in the data active = inhibition above about 16%, passing the limit was not always enough;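 note: cells stimulated with the agonist NPW; 0% = agonist with vehicle and 100% = vehicle without agonist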
Target sequence (P48145 whole entry, looked up): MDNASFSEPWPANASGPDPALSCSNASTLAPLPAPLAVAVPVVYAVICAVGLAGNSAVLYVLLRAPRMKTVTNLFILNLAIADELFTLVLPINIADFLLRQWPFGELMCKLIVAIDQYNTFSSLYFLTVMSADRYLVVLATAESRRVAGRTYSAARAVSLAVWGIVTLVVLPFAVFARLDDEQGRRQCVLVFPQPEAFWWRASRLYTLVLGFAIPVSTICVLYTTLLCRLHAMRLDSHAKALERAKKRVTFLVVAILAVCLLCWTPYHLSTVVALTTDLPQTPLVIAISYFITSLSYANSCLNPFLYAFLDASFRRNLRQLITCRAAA
ZTA counter – ZTA (EBV) inhibition in EBNA-1 counter-screen. AID 2234. inhibition, % at 11 µM. ZTA-DNA binding, fluorescence polarization. 0.15% of 320,000 active; in the data active = inhibition above about 33%
Target sequence (P03206 whole entry, looked up): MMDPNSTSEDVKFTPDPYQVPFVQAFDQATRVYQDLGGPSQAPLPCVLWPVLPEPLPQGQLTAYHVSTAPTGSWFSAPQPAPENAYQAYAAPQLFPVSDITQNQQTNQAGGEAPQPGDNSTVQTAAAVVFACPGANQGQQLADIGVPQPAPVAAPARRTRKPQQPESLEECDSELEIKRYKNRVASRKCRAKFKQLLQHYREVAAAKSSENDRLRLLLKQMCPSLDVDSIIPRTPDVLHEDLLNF
NS3 helicase inh – inhibitors of Hepatitis C virus NS3 helicase; NS3 helicase DNA unwinding, Cy5 molecular beacon fluorescence; inhibition, % at 10.9 µM; 0.56% of 290,000 active; AID 1800;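 active = inhibition above the mean of all tested compounds plus 3 SD, set per campaign, cut at about 35% in these data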;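 note: 0% = DMSO wells and 100% = thioflavine S control wells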
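Test system: hepatitis C virus NS3 helicase domain fragment enzyme. Also added: annealed dual-labelled DNA beacon duplex, ATP-started. Timing: 60 min unwinding reaction at 25 °C after ATP addition. Technique: Cy5 fluorescence. Measure: % inhibition of unwinding.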
DNA FID counter-1 – fluorescent intercalator displacement, NS3 helicase counter-screen. DNA fluorescent intercalator displacement, fluorescence. inhibition, % at 7.9 µM. 0.17% of 290,000 active;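 note: 0% = vehicle and 100% = reference compound; higher means more ethidium bromide displaced from hairpin DNA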
EBNA-1 inhibitor – blocks EBNA-1 binding to DNA | AID 1950 | 0.34% of 300,000 active | EBNA-1 DNA binding, fluorescence polarization | inhibition, % at 14.8 µM; in the data active = inhibition above about 28%
NS3 hel confirm – HCV NS3 helicase inhibition, confirmation assay; inhibition, % at 10.9 µM; NS3 helicase DNA unwinding, Cy5 molecular beacon fluorescence; shares compounds with NS3 helicase inh; 31% of 1,600 active;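 active = inhibition above the mean of all tested compounds plus 3 SD, cutoff set per campaign, cut at about 36% in these data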
DNA FID counter-2 – counter-screen for HCV NS3 helicase inhibitors: DNA intercalator displacement | DNA fluorescent intercalator displacement, fluorescence | inhibition, % at 7.9 µM | 4% of 1,600 active | shares compounds with NS3 helicase inh | AID 1945;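 note: 0% = vehicle and 100% = reference compound; higher means more displacement of ethidium bromide from the DNA hairpin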
FID counter DR – DNA intercalator displacement in dose response. IC50, µM. shares compounds with NS3 helicase inh. fluorescent intercalator displacement from DNA, fluorescence. 120 tested, under 10 active; call rule not given here
The depositor's hits bear a star; . = no result given. Only some compounds are listed: those with a hit (about 2% of all), similar ones and a draw of the others. Cut-off read from the data, not from the text of the source, unless noted: active = inhibition above about 37%; inactive = the rest.

SMILES | GPR7 antag | ZTA counter | NS3 helicase inh | DNA FID counter-1 | EBNA-1 inhibitor | NS3 hel confirm | DNA FID counter-2 | others
COc1ccc(CCNC(=S)N2CCN(S(=O)(=O)c3cccc(F)c3)CC2)cc1 | . | -9 | . | . | 6 | . | .
CCCCc1c(C)[nH]c2nc3ccccc3n2c1=O | 0 | -4 | 6 | -2 | 4 | . | .
COc1ccccc1COc1ccc2c(C)c(CC(=O)O)c(=O)oc2c1C | 7 | 12 | 48* | -16 | -7 | 15 | -21
O=C(O)c1ccccc1C(=O)c1ccc(-c2ccccc2)cc1 | 9 | 16 | 42* | -25 | 22 | -20 | -12
Cc1ccccc1C(=O)Nc1ccnn1C1CCN(Cc2cccnc2)CC1 | -8 | -10 | 4 | -6 | 6 | . | .
Cc1ccccc1CN1CCC(n2nccc2NC(=O)CCOc2ccccc2)CC1 | 6 | 4 | 1 | 16 | -11 | . | .
CC(=O)c1ccc(N(CC(=O)NC2CCCC2)C(=O)CNC(=O)c2cccs2)cc1 | 0 | -3 | 37* | -30 | -5 | -8 | -11
Cn1c(SCC(=O)NCC2CCCO2)ncc(C(=O)Nc2ccc(Cl)cc2)c1=O (stereo unspecified) | . | -6 | . | . | -16 | . | .
CCCCCN(C(=O)CCC(=O)OCCOc1ccccc1Cl)c1c(N)n(CCCC)c(=O)[nH]c1=O | . | 9 | . | . | 7 | . | .
O=C(O)c1ccccc1-c1ccc(/C=C/c2cc(C(F)(F)F)[nH]c(=O)n2)o1 | 5 | . | 15 | -24 | . | . | .
Cc1cc(C(=O)CSc2nn3c(=O)c(C(C)(C)C)nnc3s2)c(C)n1-c1ccc(F)cc1 | 3 | 1 | 40* | -12 | 1 | 3 | -27
O=[N+]([O-])c1ccc(C[n+]2cc(-c3ccccc3)n3c2CCCCC3)cc1 | -19 | 7 | 6 | 9 | -15 | . | .
O=C(O)CSc1cc(NS(=O)(=O)c2ccc(Cl)cc2)c2ccccc2c1O | -14 | 11 | 43* | -4 | 3 | 50* | 45*
CCOC(=O)c1c(NC(=O)C2C3C=CC(C3)C2C(=O)O)sc2c1CCC(C)C2 (stereo unspecified) | -5 | 21 | 37* | -30 | 4 | 75* | -31
COc1ccccc1N1CCN(C(=O)c2ccc(COc3cccc4c3OC(C)(C)C4)cc2)CC1 | . | -10 | . | . | 3 | . | .
CSc1nnc(-c2ccco2)c(-c2ccco2)n1 | -3 | 2 | 37* | -10 | 10 | 25 | 14
CCOC(=O)c1ccc(N2C=C(C(=O)OC)C(c3cccc(O)c3)C(C(=O)OC)=C2)cc1 | -23 | 5 | -2 | -33 | 16 | . | .
COc1ccc(CCNC(=O)c2cc3c(=O)n4cccc(C)c4nc3n(Cc3ccco3)c2=N)cc1OC | 15 | -10 | 38* | -45 | -9 | 10 | 10
CN1CCN(c2ccc(C(CC(N)=O)NC(=O)Cc3cccc4ccccc34)cc2[N+](=O)[O-])CC1 (stereo unspecified) | -6 | -4 | -3 | 14 | 0 | . | .
Brc1cccc(OCCOCCn2ccnc2)c1 | 21 | 15 | -14 | 9 | 7 | . | .
COc1ccc(Cl)cc1NC(=O)CN(C)C(=O)c1cc(C)oc1C | . | -2 | . | . | . | . | .
CCOc1cc(/C=C2\C(=N)N3N=C(CC)SC3=NC2=O)ccc1OCCOc1ccc(NC(C)=O)cc1 | 12 | 1 | 54* | -19 | -2 | -19 | -10
O=C1NC(=Nc2ccc3ccccc3c2)S/C1=C/c1ccco1 | -4 | 2 | 28 | -6 | 9 | . | .
O=C(Cn1cnc2ccccc2c1=O)NCCC(=O)N1CCN(Cc2ccccc2)CC1 | 5 | 6 | 38* | -10 | 7 | -19 | -5
COc1cccc(OCC(=O)Nc2cc(NC(=O)COc3cccc(OC)c3)cc(C(=O)O)c2)c1 | -17 | 16 | 18 | -30 | 9 | . | .
SMILES | GPR7 antag | ZTA counter | NS3 helicase inh | DNA FID counter-1 | EBNA-1 inhibitor | NS3 hel confirm | DNA FID counter-2 | others
CC(C)(C)C(=O)C1=C(O)C(=O)N(Cc2ccccc2)C1c1ccccc1Cl (stereo unspecified) | -9 | -5 | 38* | -38 | 5 | 15 | -13
COc1ccc(OC)c(/C=C/C(=O)OCC(=O)Nc2cccc(Oc3ccccc3)c2)c1 | -1 | 10 | -11 | -10 | 14 | . | .
N#Cc1ccc(-c2ccco2)nc1SCC(=O)c1ccc(Cl)cc1 | -11 | 28 | 38* | -6 | 2 | 12 | 14
Cc1cc(OCC(=O)NCCCN2CCOCC2)c2c(C)cc(=O)oc2c1 | -11 | 3 | 5 | 1 | -4 | . | .
Cc1ccc(CSCC2Nc3ccc(C(=O)N4CCN(c5cccc(C)c5)C(C)C4)cc3NC2=O)cc1 (stereo unspecified) | -5 | 10 | 38* | -34 | 0 | -9 | -36
O=C(CN1C(=O)S/C(=C\c2ccc(-c3cc(C(=O)O)ccc3Cl)o2)C1=O)Nc1ccc2c(c1)OCO2 | -5 | . | 18 | -19 | . | . | .
N#CC1=C(SCC(=O)c2ccccc2)NC2=C(C(=O)CCC2)C1c1ccco1 (stereo unspecified) | 6 | -6 | 38* | -9 | -10 | -10 | -1
O=C(Oc1cccc([N+](=O)[O-])c1)C1CCN(C(=O)c2ccc(F)cc2)CC1 | -10 | -11 | 0 | -24 | 3 | . | .
Cc1ccccc1OC(=O)c1cccc(S(=O)(=O)N2CCN(C)CC2)c1 | . | -18 | . | . | . | . | .
Cc1cc(C)nc(OC(C(=O)O)C(OCc2ccccc2)(c2ccccc2)c2ccccc2)n1 (stereo unspecified) | -10 | 8 | 37* | -35 | 8 | 74* | -40
CCCCn1c(N)c(N(C)C(=O)c2ccc(-n3cccn3)cc2)c(=O)[nH]c1=O | . | -15 | . | . | . | . | .
Cc1nn(CC(=O)NCCCN2CCN(C)CC2)c(=O)c2cc(-c3ccccc3)nn12 | 6 | -20 | -2 | 20 | -7 | . | .
Nc1cc([N+](=O)[O-])ccc1O | 10 | 1 | 44* | -7 | -6 | 2 | 17
CNCC(=O)Nc1c(C)n[nH]c1C | -13 | -4 | 40* | -4 | 6 | 4 | 15
O=C(NN=C1CCN(Cc2ccccc2)CC1)c1cc2ccccc2cc1O | 7 | 7 | 39* | -10 | 14 | 29 | -12
O=C(O)c1ccc(-c2ccco2)n1Cc1ccccc1 | 4 | -19 | 45* | -20 | -11 | -30 | -5
Cc1ccc([N+](=O)[O-])cc1N | -9 | -14 | 2 | -5 | 2 | . | .
O=C(O)CN1C(=O)/C(=C\c2cc(Br)ccc2OCc2ccccc2F)SC1=S | -18 | 6 | 25 | 13 | -1 | . | .
Fc1ccccc1/C=N/n1c(COc2ccccc2)n[nH]c1=S | 10 | 11 | 50* | -20 | -2 | 9 | -12
CCCC(C(=O)O)N1C(=O)/C(=C/c2cccn2C)SC1=S (stereo unspecified) | 3 | -4 | 36* | -20 | -1 | 39* | -16

Bioassay records: PubChem, The Scripps Research Institute Molecular Screening Center
